According to ChEMBL document CHEMBL4316592, “Synthesis of new derivatives of boehmeriasin A and their biological evaluation in liver cancer” (Eur J Med Chem, 2019):
The source made the active and inactive calls. The calls are words filed in the database; no cut-off is given here.

What was measured:
SNU-475 = experiment: Cytotoxicity against human SNU475 cells after 72 hrs by SRB assay; assay type: functional, cell-based; settings: Homo sapiens, SNU-475, 72 h; read-out: IC50
Procedure, shortened: (§1)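 SRB assay. Cells plated per well (HCT116 3000; Huh7, Hep3B, HepG2, MCF-7 2000; Mahlavu, FOCUS, SNU475 1000) and grown 24 h. Compounds came from 20 mM DMSO stocks and were tested in triplicate, 40 to 2,5 (or 2,5 to 0,03) per printed range, for 72 h. Cells fixed in 10% TCA, stained with 0.4% SRB, dye dissolved in 10 mM Tris, A515 read. IC50 derived after DMSO normalization.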

[1] = Cytotoxicity against human FOCUS cells after 72 hrs by SRB assay; assay type: functional, cell-based; settings: Homo sapiens, 72 h; read-out: IC50; procedure, shortened: as §1
Mahlavu [2] = experiment: Cytotoxicity against human Mahlavu cells after 24 hrs by RTCA analysis; assay type: functional, cell-based
Procedure, shortened: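 xCELLigence impedance real-time growth assay. Huh7 (2000) or Mahlavu (1000) cells plated, treated after 24 h at log phase with a 2-fold dilution series (4 steps) from a top concentration of 1. Cell index recorded every 10 min for 24 h, then every 30 min. Growth inhibition normalized to DMSO; IC50 taken at 24, 48, 72 h.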

Mahlavu [3] = experiment: Induction of apoptosis in human Mahlavu cells assessed as increase in cytochrome C levels at 1 uM by Hoechst staining-based assay; assay type: functional, cell-based
Huh-7 [4] = experiment: Induction of apoptosis in human HuH7 cells assessed as increase in cleaved PARP levels at 1 uM after 72 hrs by Western blot analysis; assay type: functional, cell-based
Huh-7 [5] = experiment: Induction of apoptosis in human HuH7 cells assessed as viable cells at 1 uM after 24 hrs by Annexin V-FITC/propidium iodide staining-based flow cytometric analysis (reference value: 97.30%); assay type: functional; settings: Huh-7, 24 h, read-out: Activity
Huh-7 [6] = experiment: Induction of apoptosis in human HuH7 cells assessed as necrotic cells at 1 uM after 24 hrs by Annexin V-FITC/propidium iodide staining-based flow cytometric analysis (reference value: 0.03%); assay type: functional
Huh-7 [7] = experiment: Induction of apoptosis in human HuH7 cells assessed as viable cells at 1 uM after 72 hrs by Annexin V-FITC/propidium iodide staining-based flow cytometric analysis (reference value: 97.20%); assay type: functional; settings: Huh-7, 72 h, read-out: Activity
Huh-7 [8] = experiment: Induction of apoptosis in human HuH7 cells assessed as early apoptotic cells at 1 uM after 72 hrs by Annexin V-FITC/propidium iodide staining-based flow cytometric analysis (reference value: 0.03%); assay type: functional
Mahlavu [9] = experiment: Induction of apoptosis in human Mahlavu cells assessed as viable cells at 1 uM after 24 hrs by Annexin V-FITC/propidium iodide staining-based flow cytometric analysis (reference value: 98.51%); assay type: functional; settings: read-out: Activity
Mahlavu [10] = experiment: Induction of apoptosis in human Mahlavu cells assessed as necrotic cells at 1 uM after 72 hrs by Annexin V-FITC/propidium iodide staining-based flow cytometric analysis (reference value: 0.22%); assay type: functional
Huh-7 [11] = experiment: Cell cycle arrest in human HuH7 cells assessed as accumulation of cells at subG1 phase at 1 uM after 72 hrs by propidium iodide staining-based flow cytometric analysis (reference value: 4.7%); assay type: functional
Huh-7 [12] = experiment: Cell cycle arrest in human HuH7 cells assessed as accumulation of cells at S phase at 1 uM after 72 hrs by propidium iodide staining-based flow cytometric analysis (reference value: 15.5%); assay type: functional
Mahlavu [13] = experiment: Cell cycle arrest in human Mahlavu cells assessed as accumulation of cells at subG1 phase at 1 uM after 72 hrs by propidium iodide staining-based flow cytometric analysis (reference value: 22.4%); assay type: functional
Mahlavu [14] = experiment: Cell cycle arrest in human Mahlavu cells assessed as accumulation of cells at S phase at 1 uM after 72 hrs by propidium iodide staining-based flow cytometric analysis (reference value: 13%); assay type: functional
[15] = biological target: T1, Mitogen-activated protein kinase kinase kinase 5 (Homo sapiens) (UniProt Q99683); experiment: Inhibition of ASK1 Ser-966 phosphorylation in human HuH7 cells at 1 uM after 24 to 72 hrs by Western blot analysis; assay type: cell-based
T1 sequence (whole entry): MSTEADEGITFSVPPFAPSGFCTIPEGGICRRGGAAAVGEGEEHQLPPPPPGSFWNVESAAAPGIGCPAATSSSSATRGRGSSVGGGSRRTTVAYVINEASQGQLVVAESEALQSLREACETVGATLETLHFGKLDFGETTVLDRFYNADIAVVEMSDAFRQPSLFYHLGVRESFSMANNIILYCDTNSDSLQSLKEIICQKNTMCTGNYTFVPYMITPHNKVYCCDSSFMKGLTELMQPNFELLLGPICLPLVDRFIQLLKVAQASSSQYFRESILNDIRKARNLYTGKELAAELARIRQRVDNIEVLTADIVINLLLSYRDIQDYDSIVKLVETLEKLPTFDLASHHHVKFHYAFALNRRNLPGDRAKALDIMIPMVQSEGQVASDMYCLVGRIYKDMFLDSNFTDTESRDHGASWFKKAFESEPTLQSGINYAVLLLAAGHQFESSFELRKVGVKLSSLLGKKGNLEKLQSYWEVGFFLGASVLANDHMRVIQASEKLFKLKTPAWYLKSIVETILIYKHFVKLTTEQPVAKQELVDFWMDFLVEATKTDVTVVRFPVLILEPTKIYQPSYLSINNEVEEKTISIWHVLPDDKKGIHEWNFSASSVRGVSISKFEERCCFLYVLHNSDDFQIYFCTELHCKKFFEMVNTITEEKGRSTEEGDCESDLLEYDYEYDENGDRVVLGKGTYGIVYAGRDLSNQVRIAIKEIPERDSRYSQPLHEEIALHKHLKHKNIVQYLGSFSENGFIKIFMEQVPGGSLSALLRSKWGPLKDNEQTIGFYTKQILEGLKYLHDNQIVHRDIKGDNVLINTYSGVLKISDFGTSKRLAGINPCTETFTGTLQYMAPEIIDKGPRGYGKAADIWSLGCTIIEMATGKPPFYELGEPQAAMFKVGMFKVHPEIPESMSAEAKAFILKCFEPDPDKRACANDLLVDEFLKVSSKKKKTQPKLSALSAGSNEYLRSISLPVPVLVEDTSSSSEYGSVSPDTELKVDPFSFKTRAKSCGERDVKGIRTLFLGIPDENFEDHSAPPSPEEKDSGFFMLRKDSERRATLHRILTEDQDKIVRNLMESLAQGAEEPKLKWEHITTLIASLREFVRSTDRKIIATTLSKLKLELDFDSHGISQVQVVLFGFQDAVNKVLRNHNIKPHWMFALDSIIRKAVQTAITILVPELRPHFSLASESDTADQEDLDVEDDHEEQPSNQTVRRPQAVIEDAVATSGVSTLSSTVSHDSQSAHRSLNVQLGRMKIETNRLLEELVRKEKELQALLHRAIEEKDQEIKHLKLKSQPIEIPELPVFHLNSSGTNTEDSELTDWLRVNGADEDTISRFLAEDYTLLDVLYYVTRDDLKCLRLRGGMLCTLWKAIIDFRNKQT

Huh-7 [16] = experiment: Down-regulation of CDK1 protein expression in human HuH7 cells at 1 uM after 24 to 72 hrs by Western blot analysis; assay type: functional, cell-based

Row | Compound | IC50 (SNU-475) [nM] | IC50 [1] [nM] | IC50 (Mahlavu [2]) [nM] | Activity (Mahlavu [3]) | Activity (Huh-7 [4]) | viability at 1 µM (Huh-7 [5]) [%] | Activity (Huh-7 [6]) [%] | viability at 1 µM (Huh-7 [7]) [%] | Activity (Huh-7 [8]) [%] | viability at 1 µM (Mahlavu [9]) [%] | Activity (Mahlavu [10]) [%] | Activity (Huh-7 [11]) [%] | Activity (Huh-7 [12]) [%] | Activity (Mahlavu [13]) [%] | Activity (Mahlavu [14]) [%] | inhibition [15] | Activity (Huh-7 [16])
1 | COc1ccc2c3c(c4cc(OC)c(OC)cc4c2c1)CN1CCCC[C@@H]1C3 | 14 | 20 | 200 | Active | Active | 98.9 | 0 | 83.4 | 0.1 | 94.2 | 1.84 | 57.5 | 8.7 | 26.9 | 9.1 | Active | Active
2 | COc1ccc2c3c(c4cc(OC)c(OC)cc4c2c1)CN1CCCCC1C3O (racemic) | 15 | 12 | 10 | Active | Active | 99.1 | 0 | 81.7 | 0.2 | 98.3 | 2.26 | 62.9 | 7.7 | 48.9 | 10.2 | Active | Active
